Laboratory results as given in ChEMBL document CHEMBL5674874, “BRD4 facilitates DNA damage response and represses CBX5/Heterochromatin protein 1 (HP1)” (Oncotarget, 2017).
pIC50: −log10 of the molar value. Calls of active or inactive are those of the source. No cut-off for these calls is given here.

Columns and labels:
OVCAR-3 [1] = assay: Induction of DNA damage response in human OVCAR-3 cells assessed as CHK1 Ser345 phosphorylation at 2.5 uM in presence of 2.5 nM CHK1 inhibitor LY2606368 after 24 hrs by Western blot analysis; assay type: functional, cell-based
In short: (§1)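 Cells were exposed to JQ1 (2.5 μM) and/or LY2606368 (2.5 nM) for 24hr. Sub-confluent cells were lysed in 1% NP40 buffer with protease and phosphatase inhibitors, and protein was measured by BCA. Total lysates were blotted for phospho-CHK1 (Ser345) and CHK1 with GAPDH as loading control, using HRP chemiluminescence detection. Blots were repeated three times.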

SK-OV-3 [2] = assay: Cytotoxicity against human SK-OV-3 cells assessed as reduction in cell viability after 3 days by XTT assay; assay type: functional, cell-based; settings: SK-OV-3, 72 h
In short: (§2)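 Ovarian cancer lines in RPMI with 10% heat-inactivated FBS were seeded at 2,000-4000 cells/well in triplicate. Drug from DMSO stock was added 24hr later, and XTT was read 3 days after drug addition. Proliferation is relative to negative control, and IC50 was calculated from the individual XTT data points.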

SK-OV-3 [3] = assay: Induction of DNA damage response in human SK-OV-3 cells assessed as CHK1 Ser345 phosphorylation at 2.5 uM in presence of 2.5 nM CHK1 inhibitor LY2606368 after 24 hrs by Western blot analysis; assay type: functional, cell-based; in short: as §1
IGROV-1 = assay: Induction of DNA damage response in human IGROV-1 cells assessed as CHK1 Ser345 phosphorylation at 2.5 uM in presence of 2.5 nM CHK1 inhibitor LY2606368 after 24 hrs by Western blot analysis; assay type: functional, cell-based; in short: as §1
OVCAR-8 [4] = assay: Cytotoxicity against human OVCAR-8 cells assessed as reduction in cell viability after 3 days by XTT assay; assay type: functional, cell-based; settings: OVCAR-8, 72 h; in short: as §2
OVCAR-8 [5] = assay: Induction of cell cycle arrest in human OVCAR-8 cells assessed as accumulation of cells at G1 phase at 2.5 uM for 20 hrs by propidium iodide staining based flow cytometry; assay type: functional
[6] = molecular target: Bromodomain-containing protein 4 (Homo sapiens) (UniProt O60885); settings: OVCAR-8, dose 500.0 nM, time 24.0 hrs
OVCAR-5 [7] = assay: Cytotoxicity against human OVCAR-5 cells assessed as reduction in cell viability after 3 days by XTT assay; assay type: functional, cell-based; settings: OVCAR-5, 72 h; in short: as §2
OVCAR-5 [8] = assay: Induction of DNA damage response in human OVCAR-5 cells assessed as CHK1 Ser345 phosphorylation at 2.5 uM in presence of 2.5 nM CHK1 inhibitor LY2606368 after 24 hrs by Western blot analysis; assay type: functional, cell-based; in short: as §1
OVCAR-8 [9] = assay: Effect on gamma-H2AX phosphorylation in nucleus of human OVCAR-8 cells at 2.5 uM for 20 hrs by immunofluorescent staining; assay type: functional, cell-based
In short: (§3)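 Cells were serum-starved for 16hr, then given JQ1 2.5 μM and/or LY2606368 10 nM for 20hr. They were fixed in 4% paraformaldehyde, permeabilized with 0.25% Triton X-100, and blocked in 10% goat serum. γ-H2AX (Ser139/Tyr142) antibody at 1:200 was applied for 2hr, then an Alexa Fluor secondary for 1hr at 4°C. Signal was read by flow cytometry.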

OVCAR-8 [10] = assay: Induction of DNA damage response in human OVCAR-8 cells assessed as CHK1 Ser345 phosphorylation at 2.5 uM in presence of 2.5 nM CHK1 inhibitor LY2606368 after 24 hrs by Western blot analysis; assay type: functional, cell-based; in short: as §1
[11] = molecular target: Bromodomain-containing protein 4 (Homo sapiens) (UniProt O60885); settings: OVCAR-8, dose 500.0 nM, time 24.0 hrs; remark: listed apart in the source
A2780 [12] = assay: Induction of DNA damage response in human A2780 cells assessed as CHK1 Ser345 phosphorylation at 2.5 uM in presence of 2.5 nM CHK1 inhibitor LY2606368 after 24 hrs by Western blot analysis; assay type: functional, cell-based; in short: as §1
OVCAR-8 [13] = assay: Effect on gamma-H2AX expression in human OVCAR-8 cells at 2.5 uM for 20 hrs by immunofluorescent staining; assay type: functional, cell-based; in short: as §3
A2780 [14] = assay: Cytotoxicity against human A2780 cells assessed as reduction in cell viability after 3 days by XTT assay; assay type: functional, cell-based; settings: A2780, 72 h; in short: as §2
OVCAR-3 [15] = assay: Cytotoxicity against human OVCAR-3 cells assessed as reduction in cell viability after 3 days by XTT assay; assay type: functional, cell-based; settings: OVCAR-3, 72 h; in short: as §2
OVCAR-8 [16] = assay: Cytotoxicity against human OVCAR-8 cells assessed as reduction in cell viability at 10 nM in presence of siCBX5 after 3 days by XTT assay; assay type: functional, cell-based; settings: time 3.0 day
In short: (§4)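 Cells were transfected with siRNA (final 20nM, DharmaFECT1) and seeded in 3 replicates 24hr later. Drug was added 24hr after seeding. Viability was read by XTT and normalized to siNeg-transfected cells.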

OVCAR-5 [17] = assay: Cytotoxicity against human OVCAR-5 cells assessed as reduction in cell viability at 10 nM in presence of siCBX5 after 3 days by XTT assay; assay type: functional, cell-based; settings: time 3.0 day; in short: as §4
OVCAR-8 [18] = assay: Induction of abnormal nuclear morphology in human OVCAR-8 cells at 10 nM by immunostaining; assay type: functional, cell-based
In short: (§5)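 Ovcar8 cells were transfected with 20nM siRNA; for co-transfection, 10nM of each. At 24hr they were plated on coverslips, and 8hr later LY2606368 10nM was added for 24hr. Cells were fixed (4% paraformaldehyde), permeabilized (0.25% Triton X-100), blocked (10% goat serum) and stained for H3K4me3, γ-H2AX and DAPI. Sphericity is the ratio of two perpendicular nuclear diameters, over multiple fields of 10-40 cells.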

OVCAR-8 [19] = assay: Induction of abnormal nuclear morphology in human OVCAR-8 cells assessed as loss of nuclear roundness at 10 nM in presence of siCBX5 by immunostaining; assay type: functional, cell-based; in short: as §5
SK-OV-3 [20] = assay: Cytotoxicity against human SK-OV-3 cells assessed as reduction in cell viability at 10 nM in presence of siCBX5 after 3 days by XTT assay; assay type: functional, cell-based; settings: time 3.0 day; in short: as §4
OVCAR-3 [21] = assay: Cytotoxicity against human OVCAR-3 cells assessed as reduction in cell viability at 10 nM in presence of siCBX5 after 3 days by XTT assay; assay type: functional, cell-based; settings: time 3.0 day; in short: as §4

In the case of `Cc1sc2c(c1C)C(c1ccc(Cl)cc1)=N[C@@H](CC(=O)OC(C)(C)C)c1nnc(C)n1-2`, the Activity (OVCAR-3 [1]) was “inactive”, the pIC50 (SK-OV-3 [2]) was 7.00 and the Activity (SK-OV-3 [3]) was “inactive”. The Activity (IGROV-1) was “inactive”, the pIC50 (OVCAR-8 [4]) was 7.00 and the Activity (OVCAR-8 [5]) was “Active”. The inhibition [6] was “Active”, the pIC50 (OVCAR-5 [7]) was 7.00 and the Activity (OVCAR-5 [8]) was “inactive”. The Activity (OVCAR-8 [9]) was “inactive”, the Activity (OVCAR-8 [10]) was “inactive” and the inhibition [11] was “Active”. The Activity (A2780 [12]) was “inactive”, the Activity (OVCAR-8 [13]) was “inactive” and the pIC50 (A2780 [14]) was 7.00. For the same compound, the pIC50 (OVCAR-3 [15]) was 7.00.
In the case of `COc1cccc(OCCCN)c1-c1cc(Nc2cnc(C#N)cn2)n[nH]1` [PREXASERTIB], the Activity (OVCAR-8 [16]) was “inactive”, the pIC50 (SK-OV-3 [2]) was 8.00 and the IC25 (SK-OV-3 [2]; time 3 day) was 0.004 µM. For the same compound, the Activity (OVCAR-5 [17]) was “inactive”, the Activity (OVCAR-8 [18]) was “Active” and the pIC50 (OVCAR-8 [4]) was 8.00. For the same compound, the IC25 (OVCAR-8 [4]; time 3 day) was 0.005 µM, the pIC50 (OVCAR-5 [7]) was 8.52 and the IC25 (OVCAR-5 [7]; time 3 day) was 0.0015 µM. For the same compound, the Activity (OVCAR-8 [19]) was “inactive”, the pIC50 (A2780 [14]) was 7.40 and the IC25 (A2780 [14]; time 3 day) was 0.01 µM. For the same compound, the pIC50 (OVCAR-3 [15]) was 7.92, the IC25 (OVCAR-3 [15]; time 3 day) was 0.006 µM and the Activity (SK-OV-3 [20]) was “inactive”. The Activity (OVCAR-3 [21]) was “inactive”.
